This is an account of results in ChEMBL document CHEMBL2177058 (J Med Chem, 2012).

Calls of active or inactive are those of the source. The rule behind the calls is not given here.

Assay [1] concerns the target T1, Kappa-type opioid receptor (Homo sapiens, UniProt P41145). Nature of the assay: Agonist activity at human kappa opioid receptor expressed in CHO cell membranes incubated for 60 mins by [35S]GTPgammaS binding assay. Type of assay: functional. Background: GTPγS resists hydrolysis and so accumulates on activated G proteins.
For assay [2], the target named is T1, Kappa-type opioid receptor. Nature of the assay: Displacement of [3H]U69,593 from human kappa opioid receptor expressed in CHO cell membranes incubated for 60 mins by liquid scintillation counting.
The target in assay [3] is Delta-type opioid receptor (Homo sapiens, UniProt P41143). Nature of the assay: Displacement of [3H]pCl-DPDPE from human delta opioid receptor expressed in CHO cell membranes incubated for 60 mins by liquid scintillation counting. For orientation: Displacement assays read how much labelled ligand stays bound in the presence of the test substance.
Delta-type opioid receptor, sequence (P41143 whole entry): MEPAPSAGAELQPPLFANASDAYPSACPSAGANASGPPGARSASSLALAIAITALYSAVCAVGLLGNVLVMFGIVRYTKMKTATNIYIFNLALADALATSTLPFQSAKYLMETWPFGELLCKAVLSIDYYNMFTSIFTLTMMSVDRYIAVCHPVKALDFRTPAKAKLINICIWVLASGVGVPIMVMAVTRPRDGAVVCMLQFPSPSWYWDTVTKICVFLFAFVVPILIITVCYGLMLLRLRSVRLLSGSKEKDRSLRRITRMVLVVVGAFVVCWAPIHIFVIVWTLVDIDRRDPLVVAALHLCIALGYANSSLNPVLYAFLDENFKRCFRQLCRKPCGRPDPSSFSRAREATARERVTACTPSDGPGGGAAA
Assay [4] has as its target D(1A) dopamine receptor (Homo sapiens, UniProt P21728). Description: Displacement of [3H]SCH-23390 from human dopamine D1 receptor expressed in LHD1 cells. The class given is cell-based.
Assay [5] has as its target D(2) dopamine receptor (Homo sapiens, UniProt P14416). Nature of the assay: biochemical. The class given is cell-based, CHOp.
The target in assay [6] is Mu-type opioid receptor (Homo sapiens, UniProt P35372). Nature of the assay: Displacement of [3H]DAMGO from human mu opioid receptor expressed in CHO cell membranes incubated for 60 mins by liquid scintillation counting.
Mu-type opioid receptor, sequence (P35372 whole entry): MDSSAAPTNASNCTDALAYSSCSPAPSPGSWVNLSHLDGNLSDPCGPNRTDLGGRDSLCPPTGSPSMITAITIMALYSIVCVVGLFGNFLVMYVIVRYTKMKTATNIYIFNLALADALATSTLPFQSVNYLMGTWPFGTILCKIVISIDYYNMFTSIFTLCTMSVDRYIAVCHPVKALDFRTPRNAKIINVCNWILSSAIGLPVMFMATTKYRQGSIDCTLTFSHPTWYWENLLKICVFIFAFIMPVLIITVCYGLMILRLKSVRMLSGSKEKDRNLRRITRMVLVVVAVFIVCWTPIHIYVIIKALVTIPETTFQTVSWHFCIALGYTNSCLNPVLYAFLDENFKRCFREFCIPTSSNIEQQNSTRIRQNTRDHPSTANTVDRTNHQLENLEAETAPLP
For assay [7], the target named is D(3) dopamine receptor (Homo sapiens, UniProt P35462). Description: Displacement of [3H]YM-09151-2 from human dopamine D3 receptor expressed in CHOp cells. Type of assay: cell-based.
D(3) dopamine receptor, sequence (P35462 whole entry): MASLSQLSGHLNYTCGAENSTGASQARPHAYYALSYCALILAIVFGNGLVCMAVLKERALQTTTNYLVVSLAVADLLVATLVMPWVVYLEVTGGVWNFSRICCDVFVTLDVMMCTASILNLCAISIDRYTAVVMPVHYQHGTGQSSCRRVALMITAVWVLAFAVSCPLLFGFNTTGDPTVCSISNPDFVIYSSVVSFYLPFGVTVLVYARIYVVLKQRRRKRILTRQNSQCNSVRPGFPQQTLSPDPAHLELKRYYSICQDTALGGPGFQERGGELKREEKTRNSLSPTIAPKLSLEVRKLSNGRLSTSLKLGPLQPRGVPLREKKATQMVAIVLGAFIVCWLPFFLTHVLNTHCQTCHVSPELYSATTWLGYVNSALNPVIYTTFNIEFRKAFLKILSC
The test system of assay [8] is Mus musculus. Nature of the assay: Analgesic activity in CD1 mouse assessed as inhibition of acetic acid induced writhing dosed subcutaneously 30 mins before acetic acid challenge. Type of assay: functional. The method, boiled down:
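Mice received the drug subcutaneously across a range of doses, then underwent the acetic acid induced writhing test. Inhibition of writhing was scored against a control group. Data are mean SEM, n = 5−6 mice per group. ED₅₀ was taken from the dose–response curve.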

For assay [9], the system named is Mus musculus. Nature of the assay: Analgesic activity in CD1 mouse assessed as inhibition of acetic acid induced writhing at 2.5 mg/kg, sc dosed 30 mins before acetic acid challenge in presence of 20 mg/kg, sc KOP receptor antagonist nor-BNI. Type of assay: functional, organism-based. (An intraperitoneal irritant provokes the stretching counted in writhing tests.)

In assay [10] the target is Kappa-type opioid receptor (Cavia porcellus, UniProt P41144). Description: Displacement of [3H]ethylketocyclazocine from kappa opioid receptor in guinea pig brain.
Kappa-type opioid receptor (Cavia porcellus, UniProt P41144), sequence (P41144 whole entry): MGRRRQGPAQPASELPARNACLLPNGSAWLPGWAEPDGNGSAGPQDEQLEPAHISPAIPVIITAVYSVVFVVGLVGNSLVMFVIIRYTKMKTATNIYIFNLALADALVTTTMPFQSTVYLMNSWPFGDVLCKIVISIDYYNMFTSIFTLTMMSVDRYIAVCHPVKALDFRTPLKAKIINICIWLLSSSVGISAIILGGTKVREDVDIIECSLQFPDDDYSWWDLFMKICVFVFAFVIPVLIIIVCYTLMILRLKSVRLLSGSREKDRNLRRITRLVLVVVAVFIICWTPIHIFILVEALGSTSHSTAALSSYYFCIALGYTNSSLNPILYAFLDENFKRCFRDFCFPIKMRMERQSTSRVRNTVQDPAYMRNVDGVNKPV

T1 sequence (P41145 whole entry): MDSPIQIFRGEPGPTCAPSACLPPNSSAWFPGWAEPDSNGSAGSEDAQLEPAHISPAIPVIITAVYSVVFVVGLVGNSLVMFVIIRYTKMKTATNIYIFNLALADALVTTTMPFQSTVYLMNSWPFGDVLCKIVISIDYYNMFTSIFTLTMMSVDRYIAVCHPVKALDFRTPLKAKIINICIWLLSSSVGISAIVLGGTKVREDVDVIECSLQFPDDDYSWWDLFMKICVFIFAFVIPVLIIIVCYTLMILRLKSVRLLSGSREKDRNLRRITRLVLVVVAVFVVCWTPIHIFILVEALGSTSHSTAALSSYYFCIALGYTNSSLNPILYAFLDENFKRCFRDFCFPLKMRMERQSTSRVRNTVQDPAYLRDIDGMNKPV
D(1A) dopamine receptor, sequence (P21728 whole entry): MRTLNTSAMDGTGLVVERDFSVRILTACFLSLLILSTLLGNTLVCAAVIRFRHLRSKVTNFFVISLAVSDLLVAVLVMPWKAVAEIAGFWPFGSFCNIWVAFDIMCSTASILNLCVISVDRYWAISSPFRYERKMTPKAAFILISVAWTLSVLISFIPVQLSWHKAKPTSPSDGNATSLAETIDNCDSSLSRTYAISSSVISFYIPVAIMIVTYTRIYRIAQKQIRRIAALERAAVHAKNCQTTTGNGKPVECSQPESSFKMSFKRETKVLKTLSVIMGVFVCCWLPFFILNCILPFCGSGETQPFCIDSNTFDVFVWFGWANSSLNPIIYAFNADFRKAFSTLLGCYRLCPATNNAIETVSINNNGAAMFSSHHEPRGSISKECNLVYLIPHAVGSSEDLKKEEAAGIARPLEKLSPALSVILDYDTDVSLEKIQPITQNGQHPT
D(2) dopamine receptor, sequence (P14416 whole entry): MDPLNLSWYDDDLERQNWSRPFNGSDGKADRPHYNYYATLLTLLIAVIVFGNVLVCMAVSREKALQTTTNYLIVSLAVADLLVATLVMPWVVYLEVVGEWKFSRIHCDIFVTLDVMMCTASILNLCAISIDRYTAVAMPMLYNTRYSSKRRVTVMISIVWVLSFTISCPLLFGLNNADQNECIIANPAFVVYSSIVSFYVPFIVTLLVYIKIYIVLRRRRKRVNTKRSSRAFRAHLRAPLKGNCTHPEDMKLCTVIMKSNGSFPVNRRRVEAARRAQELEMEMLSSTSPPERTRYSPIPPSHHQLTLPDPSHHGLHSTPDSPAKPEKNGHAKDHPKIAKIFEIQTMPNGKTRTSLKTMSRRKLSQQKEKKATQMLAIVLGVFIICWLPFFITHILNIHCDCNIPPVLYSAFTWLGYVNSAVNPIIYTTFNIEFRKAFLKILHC

As a reminder, the EC50 is the midpoint of the concentration-response curve. The low end stands for an effect from little substance, the high end for a need for much substance. What is called Ki is the equilibrium dissociation constant of an inhibitor or competing ligand from its target. A higher Ki goes with lower affinity. For `CCCCCCN(CCc1ccccc1)CCc1cccc(O)c1`, in assay [1], the EC50 turned out to be 647 nM. Moreover, the Ki in assay [2] was 141 nM; in assay [3] it was 3570 nM; in assay [4], > 10000 nM; in assay [5], 831 nM; in assay [6], 788 nM; in [7], 1150 nM.

With `CCCCN(CCc1ccccc1)CCc1cccc(O)c1`, a half-maximal response in assay [1] (EC50) required 46.2 nM. In addition, the inhibition constant (Ki) is 10.9 nM in assay [2]; 2430 nM in assay [3]; > 10000 nM in assay [4]; 1230 nM in [5]; 412 nM in assay [6]; 1150 nM in assay [7].

For the compound `CCCCCN(CCc1ccccc1)CCc1cccc(O)c1`, in assay [1], the EC50 amounted to 86.4 nM. For the same compound, the Ki in assay [2] was 12.6 nM; in assay [3], 1320 nM; in assay [4], > 10000 nM; in assay [5], 1420 nM; in assay [6], 325 nM; in assay [7] it was 1100 nM.

The term ED50 denotes the dose that gives a 50% effect, or the effect in half of the subjects. With `Oc1cccc(CCN(CCc2ccccc2)CC2CCC2)c1`, the Ki is > 10000 nM in [3], > 10000 nM in assay [4], 450 nM in [5] and 282 nM in [7]. Further, in assay [8], the Activity entry is “Dose-dependent effect”. In assay [8] (CD1, sc), the ED50 came out at 1.91 mg/kg. In assay [9], the result was inactive.

Consider `Oc1cccc(CCN(CCc2ccccc2)CC2CC2)c1`, for which the Ki in assay [3] was > 10000 nM; in [4], > 10000 nM; in [5], 118 nM; in assay [7], 168 nM.

As a reminder, the IC50 is the concentration that inhibits the measured activity by half. A higher IC50 goes with weaker potency in that assay. In assay [1], `CCCN(CCc1ccccc1)CCc1cccc(O)c1` gave an EC50 of 49.1 nM. Also, the Ki is 8.13 nM in [2]; 3710 nM in assay [3]; > 10000 nM in assay [4]; 64.4 nM in assay [5]; 594 nM in [6]; 21.8 nM in [7]. This compound had a half-inhibitory concentration (IC50) in assay [10] of 57 nM.
